Measured values published in ChEMBL document CHEMBL1821661, “Design, synthesis, and biological evaluation of pyrazolopyrimidine-sulfonamides as potent multiple-mitotic kinase (MMK) inhibitors (part I)” (Bioorg Med Chem Lett, 2011).

What was measured:
Aurora kinase A = molecular target: T1, Aurora kinase A (Homo sapiens, UniProt O14965); assay: Inhibition of Aurora kinase A assessed as phosphorylation of Lats2 substrate at […] by FRET assay
T1 sequence (O14965 whole entry): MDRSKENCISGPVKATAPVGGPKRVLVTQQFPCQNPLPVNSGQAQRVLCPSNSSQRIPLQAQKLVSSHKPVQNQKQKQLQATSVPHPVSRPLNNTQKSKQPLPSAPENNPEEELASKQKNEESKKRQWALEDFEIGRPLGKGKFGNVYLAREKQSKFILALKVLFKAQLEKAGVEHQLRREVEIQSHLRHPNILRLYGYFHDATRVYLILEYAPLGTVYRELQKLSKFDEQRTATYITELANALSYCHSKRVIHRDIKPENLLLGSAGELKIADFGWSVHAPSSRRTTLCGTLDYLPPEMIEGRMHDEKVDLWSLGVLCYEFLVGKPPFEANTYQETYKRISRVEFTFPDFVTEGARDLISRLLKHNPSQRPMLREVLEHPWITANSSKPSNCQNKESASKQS

HCT-116 [1] = assay: Cytotoxicity against human HCT116 cells assessed as growth inhibition at 0.01 to 10 uM after 5 days by MTS assay; type: functional, cell-based; settings: HCT-116, 120 h
K562 = assay: Cell cycle arrest in human K562 cells assessed as accumulation of cells at G2/M phase after 24 hrs using propidium iodide by flow cytometry; type: functional, cell-based; settings: K562, 24 h, read-out: IC50
Outline: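 2 × 10⁴ K562 cells were exposed to varying compound concentrations for 24 h. Cells were stained with propidium iodide (50 µg/ml) in PBS containing 1% sodium citrate and 0.1% Triton X-100, and 5000 events were collected by flow cytometry. Cycle data were modelled by the Watson method. The minimum arrest concentration was taken where the G2:M peak ratio exceeded 1.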

[2] = molecular target: Cyclin-dependent kinase 1/cyclin B1 (Homo sapiens, UniProt P06493); assay: Inhibition of CDK1/Cyclin B assessed as phosphorylation of Z-lyte Peptide at […] by FRET assay; type: protein-complex assay
Outline: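 Z-lyte FRET kinase assay. Kinase was at 3 nM final with a coumarin/fluorescein-labelled synthetic peptide substrate and ATP. Development-step cleavage of non-phosphorylated peptide disrupts FRET. % phosphorylation was calculated from the coumarin:fluorescein emission ratio, read at 445–520 nm. EC50s were obtained by curve fitting.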

[3] = Efflux ratio of permeability in human Caco2 cells; type: ADME, cell-based; settings: Caco-2
Outline: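 Caco-2 bidirectional transport, passage 25–50, in HBSS/25 mM HEPES/1% DMSO after a 30 min pre-incubation at 37 °C. Compound was dosed apically (A–B) or basolaterally (B–A) and incubated 2 h at 37 °C with gentle shaking.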

hERG (KCNH2) = hERG (KCNH2) (Homo sapiens, UniProt Q12809); assay: Inhibition of human ERG up to 10 uM by patch clamp method
HCT-116 [4] = assay: Antitumor activity against human HCT116 cells xenografted in nu/nu mouse assessed as tumor growth inhibition at 15 to 30 mg/kg, ip for 21 days relative to control; type: functional; settings: dose mg/kg 15-30, route intraperitoneal
[5] = Hepatic blood flow in human liver microsomes assessed as compound remaining at 1.0 uM pre incubated for 5 mins at pH 7.4 by LC/MS/MS analysis; type: ADME, Microsome; settings: read-out: QH
Outline: (§1)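 Liver microsomes at 1 mg/mL protein in 50 mM potassium phosphate, pH 7.4, with 2.5 mM NADPH. Compound was used at 1.0 µM final and pre-incubated 5 min at 37 °C before NADPH started the reaction. Samples were taken at 0, 5 and 30 min, quenched in acetonitrile, and filtered. Results are expressed as %Q_h (hepatic blood flow).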

Cytochrome P450 3A4 [6] = molecular target: T2, Cytochrome P450 3A4 (Homo sapiens, UniProt P08684); assay: Inhibition of CYP3A4 using a fluorescent probe 7-benzyloxyquinoline; type: ADME
Cytochrome P450 1A2 = molecular target: T3, Cytochrome P450 1A2 (Homo sapiens, UniProt P05177); assay: Inhibition of CYP1A2; type: ADME
T3 sequence (P05177 whole entry): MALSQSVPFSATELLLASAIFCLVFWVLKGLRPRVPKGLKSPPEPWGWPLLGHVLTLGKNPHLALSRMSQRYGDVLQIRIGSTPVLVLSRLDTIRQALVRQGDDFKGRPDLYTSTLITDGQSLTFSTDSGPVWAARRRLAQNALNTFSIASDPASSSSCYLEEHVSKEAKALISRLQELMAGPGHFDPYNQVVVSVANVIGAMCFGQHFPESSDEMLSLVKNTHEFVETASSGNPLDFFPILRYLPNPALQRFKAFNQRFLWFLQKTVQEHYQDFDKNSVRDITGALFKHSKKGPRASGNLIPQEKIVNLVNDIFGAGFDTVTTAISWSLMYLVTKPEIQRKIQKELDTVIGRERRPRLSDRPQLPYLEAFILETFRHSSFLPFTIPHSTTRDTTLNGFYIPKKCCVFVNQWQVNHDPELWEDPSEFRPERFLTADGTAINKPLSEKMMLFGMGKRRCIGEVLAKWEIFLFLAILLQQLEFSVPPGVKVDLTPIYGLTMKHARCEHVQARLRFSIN

[7] = Apparent permeability from apical to basolateral side of the human Caco2 cells after 2 hrs; type: ADME, cell-based; settings: Caco-2
Outline: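 Caco-2 cells, passage 25–50, were grown on transwell inserts. They were washed and pre-incubated 30 min at 37 °C in HBSS with 25 mM HEPES and 1% DMSO. Compound was added to the apical chamber and apical-to-basolateral transport was measured after 2 h at 37 °C with gentle shaking.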

[8] = Hepatic blood flow in mouse liver microsomes assessed as compound remaining at 1.0 uM pre incubated for 5 mins at pH 7.4 by LC/MS/MS analysis; type: ADME, Microsome; settings: read-out: QH; outline: as §1
Cytochrome P450 2D6 = Cytochrome P450 2D6 (Homo sapiens, UniProt P10635); assay: Inhibition of CYP2D6 using a fluorescent probe 3-[2-(N,N-diethyl-N-methylamino)ethyl]-7-methoxy-4methylcoumarin; type: ADME
Outline: (§2)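 Fluorescent-probe CYP inhibition assay. Probes: 7-methoxy-4-trifluoromethylcoumarin for 2C9; 3-[2-(N,N-diethyl-N-methylamino)ethyl]-7-methoxy-4-methylcoumarin for 2D6.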

Cytochrome P450 3A4 [9] = molecular target: T2, Cytochrome P450 3A4; assay: Inhibition of CYP3A4 using a fluorescent probe 7-benzyloxy-4(trifluoromethyl)-coumarin; type: ADME
Cytochrome P450 2C19 = Cytochrome P450 2C19 (Homo sapiens, UniProt P33261); assay: Inhibition of CYP2C19; type: ADME
[10] = Hepatic blood flow in rat liver microsomes assessed as compound remaining at 1.0 uM pre incubated for 5 mins at pH 7.4 by LC/MS/MS analysis; type: ADME, Microsome; settings: read-out: QH; outline: as §1
Mus musculus = assay: Toxicity in nu/nu mouse xenografted with human HCT116 cells assessed as change in body weight at 15 to 30 mg/kg, […]; type: organism-based, HCT-116; set-up: dose 15-30 mg/kg, route intraperitoneal; settings: in vivo, ip, 504 h
Cytochrome P450 2C9 = Cytochrome P450 2C9 (Homo sapiens, UniProt P11712); assay: Inhibition of CYP2C9 using a fluorescent probe 7-methoxy-4-trifluoromethylcoumarin; type: ADME; outline: as §2
Sequence of Cytochrome P450 2C9 (P11712 whole entry): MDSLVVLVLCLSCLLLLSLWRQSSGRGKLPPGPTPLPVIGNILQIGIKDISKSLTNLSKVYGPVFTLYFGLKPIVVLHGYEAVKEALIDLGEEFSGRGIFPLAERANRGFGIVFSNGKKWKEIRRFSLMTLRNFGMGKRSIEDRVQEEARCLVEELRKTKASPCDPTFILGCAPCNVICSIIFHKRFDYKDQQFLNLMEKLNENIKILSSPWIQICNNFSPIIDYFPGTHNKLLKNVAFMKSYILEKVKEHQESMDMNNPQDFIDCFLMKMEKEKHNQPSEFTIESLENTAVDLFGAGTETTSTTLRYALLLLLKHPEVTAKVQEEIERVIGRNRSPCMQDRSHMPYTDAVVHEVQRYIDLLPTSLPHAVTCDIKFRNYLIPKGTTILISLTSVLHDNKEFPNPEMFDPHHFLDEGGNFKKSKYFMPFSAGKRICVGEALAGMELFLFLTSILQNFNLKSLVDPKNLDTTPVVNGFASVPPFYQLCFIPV

T2 sequence (P08684 whole entry): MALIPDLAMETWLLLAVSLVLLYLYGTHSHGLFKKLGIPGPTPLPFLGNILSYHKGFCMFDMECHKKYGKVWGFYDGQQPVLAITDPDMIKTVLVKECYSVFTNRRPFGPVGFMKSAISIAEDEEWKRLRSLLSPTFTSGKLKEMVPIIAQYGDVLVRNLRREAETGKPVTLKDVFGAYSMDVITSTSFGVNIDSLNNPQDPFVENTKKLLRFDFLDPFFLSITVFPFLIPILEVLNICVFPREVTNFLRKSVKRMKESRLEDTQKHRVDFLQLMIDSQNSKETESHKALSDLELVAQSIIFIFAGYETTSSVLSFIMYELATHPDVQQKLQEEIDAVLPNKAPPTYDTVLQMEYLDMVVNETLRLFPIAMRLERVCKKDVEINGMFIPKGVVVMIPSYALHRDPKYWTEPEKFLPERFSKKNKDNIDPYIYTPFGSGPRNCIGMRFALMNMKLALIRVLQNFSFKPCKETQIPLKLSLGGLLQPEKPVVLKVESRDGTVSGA
Sequence of Cyclin-dependent kinase 1/cyclin B1 (P06493 whole entry): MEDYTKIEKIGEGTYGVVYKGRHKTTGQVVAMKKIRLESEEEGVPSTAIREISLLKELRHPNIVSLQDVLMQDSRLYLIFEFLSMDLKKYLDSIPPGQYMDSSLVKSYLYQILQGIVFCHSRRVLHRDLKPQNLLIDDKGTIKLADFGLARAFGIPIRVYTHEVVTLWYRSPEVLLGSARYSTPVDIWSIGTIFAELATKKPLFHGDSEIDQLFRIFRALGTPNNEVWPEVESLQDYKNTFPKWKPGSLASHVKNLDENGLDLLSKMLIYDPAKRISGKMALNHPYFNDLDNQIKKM
Sequence of Cyclin-dependent kinase 1/cyclin B1 (P14635 whole entry, further chain): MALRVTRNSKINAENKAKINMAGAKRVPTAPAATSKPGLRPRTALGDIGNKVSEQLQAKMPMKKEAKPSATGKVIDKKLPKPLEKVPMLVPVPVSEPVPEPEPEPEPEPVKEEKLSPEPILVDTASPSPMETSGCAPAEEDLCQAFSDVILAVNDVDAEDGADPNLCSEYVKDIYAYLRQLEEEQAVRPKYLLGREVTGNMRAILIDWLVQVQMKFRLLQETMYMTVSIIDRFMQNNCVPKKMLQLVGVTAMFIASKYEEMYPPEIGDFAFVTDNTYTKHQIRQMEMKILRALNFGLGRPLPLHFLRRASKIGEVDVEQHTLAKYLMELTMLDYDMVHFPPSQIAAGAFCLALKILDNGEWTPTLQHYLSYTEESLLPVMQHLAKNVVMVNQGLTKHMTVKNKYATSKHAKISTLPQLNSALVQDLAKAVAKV
Sequence of Cytochrome P450 2C19 (P33261 whole entry): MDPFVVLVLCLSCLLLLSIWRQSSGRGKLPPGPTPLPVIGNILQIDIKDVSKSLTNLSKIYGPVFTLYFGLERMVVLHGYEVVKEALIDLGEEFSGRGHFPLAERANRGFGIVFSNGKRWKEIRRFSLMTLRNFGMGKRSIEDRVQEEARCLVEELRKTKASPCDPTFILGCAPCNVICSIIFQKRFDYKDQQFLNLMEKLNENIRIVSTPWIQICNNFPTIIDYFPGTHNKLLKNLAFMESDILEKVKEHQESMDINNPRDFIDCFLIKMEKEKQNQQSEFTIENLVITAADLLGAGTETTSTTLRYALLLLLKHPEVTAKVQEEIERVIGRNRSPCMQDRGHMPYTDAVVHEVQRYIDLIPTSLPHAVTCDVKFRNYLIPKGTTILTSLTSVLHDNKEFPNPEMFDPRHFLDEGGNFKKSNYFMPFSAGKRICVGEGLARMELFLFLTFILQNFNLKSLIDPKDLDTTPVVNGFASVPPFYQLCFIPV
Sequence of Cytochrome P450 2D6 (P10635 whole entry): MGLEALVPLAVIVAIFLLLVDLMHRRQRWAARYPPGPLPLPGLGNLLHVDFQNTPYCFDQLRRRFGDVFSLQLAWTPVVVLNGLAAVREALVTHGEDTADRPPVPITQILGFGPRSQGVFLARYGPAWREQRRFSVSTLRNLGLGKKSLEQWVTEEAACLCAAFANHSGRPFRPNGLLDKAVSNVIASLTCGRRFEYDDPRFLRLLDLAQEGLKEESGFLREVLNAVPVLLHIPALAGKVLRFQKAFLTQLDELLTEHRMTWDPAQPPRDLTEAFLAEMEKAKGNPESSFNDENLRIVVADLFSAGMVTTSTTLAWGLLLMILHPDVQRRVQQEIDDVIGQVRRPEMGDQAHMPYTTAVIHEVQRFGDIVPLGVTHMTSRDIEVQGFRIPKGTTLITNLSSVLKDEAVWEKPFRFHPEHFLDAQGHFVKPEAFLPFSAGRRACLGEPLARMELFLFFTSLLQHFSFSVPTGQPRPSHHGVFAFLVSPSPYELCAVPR
Sequence of hERG (KCNH2) (Q12809 whole entry): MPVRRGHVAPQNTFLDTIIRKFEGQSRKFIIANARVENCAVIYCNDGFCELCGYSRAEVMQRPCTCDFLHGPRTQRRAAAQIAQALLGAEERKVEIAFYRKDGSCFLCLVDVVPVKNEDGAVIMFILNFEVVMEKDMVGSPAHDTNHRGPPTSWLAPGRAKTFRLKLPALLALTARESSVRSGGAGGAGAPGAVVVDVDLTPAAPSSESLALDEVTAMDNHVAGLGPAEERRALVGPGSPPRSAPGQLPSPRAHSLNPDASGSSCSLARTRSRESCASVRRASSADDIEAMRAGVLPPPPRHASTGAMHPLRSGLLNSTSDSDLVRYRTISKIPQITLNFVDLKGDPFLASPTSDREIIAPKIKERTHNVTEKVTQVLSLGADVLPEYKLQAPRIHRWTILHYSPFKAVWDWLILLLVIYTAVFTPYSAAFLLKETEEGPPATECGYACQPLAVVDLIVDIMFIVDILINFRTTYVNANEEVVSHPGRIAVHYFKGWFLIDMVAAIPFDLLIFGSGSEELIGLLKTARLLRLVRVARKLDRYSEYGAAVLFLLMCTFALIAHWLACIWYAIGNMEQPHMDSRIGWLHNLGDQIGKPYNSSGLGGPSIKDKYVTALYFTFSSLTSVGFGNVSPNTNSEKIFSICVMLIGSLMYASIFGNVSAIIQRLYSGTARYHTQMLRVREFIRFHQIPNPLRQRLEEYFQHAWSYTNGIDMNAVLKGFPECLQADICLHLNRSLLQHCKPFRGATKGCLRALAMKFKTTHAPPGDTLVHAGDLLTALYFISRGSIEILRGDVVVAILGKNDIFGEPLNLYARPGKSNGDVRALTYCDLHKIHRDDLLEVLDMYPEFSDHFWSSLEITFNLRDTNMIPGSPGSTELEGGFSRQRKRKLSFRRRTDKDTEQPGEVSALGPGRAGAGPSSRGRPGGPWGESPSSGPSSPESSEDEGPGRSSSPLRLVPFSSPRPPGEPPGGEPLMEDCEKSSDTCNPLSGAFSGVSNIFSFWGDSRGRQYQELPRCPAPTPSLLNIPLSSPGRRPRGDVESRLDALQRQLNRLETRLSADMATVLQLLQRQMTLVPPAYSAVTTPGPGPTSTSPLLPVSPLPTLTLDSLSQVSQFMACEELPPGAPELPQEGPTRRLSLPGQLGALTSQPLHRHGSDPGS

SMILES	IC50 (Aurora kinase A)	IC50 [2]	IC50 (HCT-116 [1])	Minimum G2/M arrest concentration (K562)	further results
CS(=O)(=O)N(CCN1CCOCC1)c1ccc(Nc2ncc3cnn(C4CCCCCC4)c3n2)cc1	14 nM	23 nM	160 nM	100 nM	efflux ratio [3]: 1.1; inhibition at up to 10 uM (hERG (KCNH2)): 40%; growth inhibition (GI) (HCT-116 [4]): 50%; hepatic extraction ratio at 5 min, 1 µM [5]: 0.95; IC50 (Cytochrome P450 3A4 [6]): 40 nM; IC50 (Cytochrome P450 1A2): > 10000 nM; Papp A→B at 2 h [7]: 26.5 ×10⁻⁶ cm/s; hepatic extraction ratio at 5 min, 1 µM [8]: 0.96; IC50 (Cytochrome P450 2D6): > 10000 nM; IC50 (Cytochrome P450 3A4 [9]): 40 nM; IC50 (Cytochrome P450 2C19): 30 nM; hepatic extraction ratio at 5 min, 1 µM [10]: 0.94; Activity (Mus musculus): Non-toxic; IC50 (Cytochrome P450 2C9): 1 nM
CC(C)N(c1ccc(Nc2ncc3cnn(C4CCCCCC4)c3n2)cc1)S(C)(=O)=O	5 nM	90 nM	240 nM	300 nM	–
CS(=O)(=O)N(Cc1ccncc1)c1ccc(Nc2ncc3cnn(C4CCCCCC4)c3n2)cc1	30 nM	23 nM	250 nM	300 nM	–
CS(=O)(=O)Nc1ccc(Nc2ncc3cnn(C4CCCCCC4)c3n2)cn1	–	7 nM	210 nM	300 nM	efflux ratio [3]: 1.5; inhibition at up to 10 uM (hERG (KCNH2)): 6.5%; hepatic extraction ratio at 5 min, 1 µM [5]: 0.39; IC50 (Cytochrome P450 3A4 [6]): > 10000 nM; IC50 (Cytochrome P450 1A2): > 10000 nM; Papp A→B at 2 h [7]: 20.1 ×10⁻⁶ cm/s; hepatic extraction ratio at 5 min, 1 µM [8]: 0.33; IC50 (Cytochrome P450 2D6): > 10000 nM; IC50 (Cytochrome P450 3A4 [9]): > 10000 nM; IC50 (Cytochrome P450 2C19): > 10000 nM; hepatic extraction ratio at 5 min, 1 µM [10]: 0.3; IC50 (Cytochrome P450 2C9): > 10000 nM
CS(=O)(=O)N(CCN1CCOCC1)c1ccc(Nc2ncc3cnn(C4CCCCCC4)c3n2)cn1	150 nM	31 nM	500 nM	2000 nM	–
CS(=O)(=O)N(CCN1CCCC1)c1ccc(Nc2ncc3cnn(C4CCCCCC4)c3n2)cn1	350 nM	10 nM	125 nM	1000 nM	–
CN(C)CCN(c1ccc(Nc2ncc3cnn(C4CCCCCC4)c3n2)cn1)S(C)(=O)=O	260 nM	10 nM	220 nM	300 nM	–
CS(=O)(=O)N(Cc1ccncc1)c1ccc(Nc2ncc3cnn(C4CCCCCC4)c3n2)cn1	95 nM	13 nM	320 nM	300 nM	–
CS(=O)(=O)N(c1ccc(Nc2ncc3cnn(C4CCCCCC4)c3n2)nc1)S(C)(=O)=O	> 10000 nM	> 10000 nM	–	> 3000 nM	–

The next compounds have a lower IC50 [2] than those just listed; values first:

IC50 (Aurora kinase A)	IC50 [2]	SMILES	IC50 (HCT-116 [1])	Minimum G2/M arrest concentration (K562)	further results
6 nM	6 nM	CS(=O)(=O)N(CCCO)c1ccc(Nc2ncc3cnn(C4CCCCCC4)c3n2)cc1	78 nM	100 nM	–
9 nM	6 nM	CS(=O)(=O)N(CCCN1CCCCC1)c1ccc(Nc2ncc3cnn(C4CCCCCC4)c3n2)cc1	92 nM	100 nM	–
13 nM	5 nM	CS(=O)(=O)N(CCO)c1ccc(Nc2ncc3cnn(C4CCCCCC4)c3n2)cc1	77 nM	30 nM	–
–	5 nM	CS(=O)(=O)N(CCCN1CCOCC1)c1ccc(Nc2ncc3cnn(C4CCCCCC4)c3n2)cc1	170 nM	100 nM	–
20 nM	5 nM	CS(=O)(=O)N(CCN)c1ccc(Nc2ncc3cnn(C4CCCCCC4)c3n2)cc1	60 nM	100 nM	–
110 nM	4 nM	CS(=O)(=O)N(CCO)c1ccc(Nc2ncc3cnn(C4CCCCCC4)c3n2)cn1	145 nM	300 nM	–
–	3 nM	CS(=O)(=O)N(CCN)c1ccc(Nc2ncc3cnn(C4CCCCCC4)c3n2)cn1	119 nM	300 nM	–
